What was measured:
[1] = target: Tyrosine-protein kinase ABL1 (Homo sapiens, UniProt P00519); assay: Inhibition of ABL ACT labeling site in human A-375 cells at 0.5 uM by KiNativ Profiling analysis relative to control; format: cell-based
Summary of the method: (§1)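 Intact A375 melanoma cells were treated with compound at 5 or 0.5 μM, then lysed. Lysate kinases were labeled with a lysine-reactive ATP or ADP-biotin probe (KiNativ). Inhibition is read as protection of each kinase labeling site from probe labeling.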

[2] = target: Tyrosine-protein kinase ABL2 (Homo sapiens, UniProt P42684); assay: Inhibition of ARG ACT labeling site in human A-375 cells at 0.5 uM by KiNativ Profiling analysis relative to control; format: cell-based; summary of the method: as §1
[3] = target: T1, Ephrin type-B receptor 4 (Homo sapiens) (UniProt P54760); assay: Inhibition of EphB4 ACT labeling site in human A-375 cells at 0.5 uM by KiNativ Profiling analysis relative to control; format: cell-based
T1 sequence (whole entry): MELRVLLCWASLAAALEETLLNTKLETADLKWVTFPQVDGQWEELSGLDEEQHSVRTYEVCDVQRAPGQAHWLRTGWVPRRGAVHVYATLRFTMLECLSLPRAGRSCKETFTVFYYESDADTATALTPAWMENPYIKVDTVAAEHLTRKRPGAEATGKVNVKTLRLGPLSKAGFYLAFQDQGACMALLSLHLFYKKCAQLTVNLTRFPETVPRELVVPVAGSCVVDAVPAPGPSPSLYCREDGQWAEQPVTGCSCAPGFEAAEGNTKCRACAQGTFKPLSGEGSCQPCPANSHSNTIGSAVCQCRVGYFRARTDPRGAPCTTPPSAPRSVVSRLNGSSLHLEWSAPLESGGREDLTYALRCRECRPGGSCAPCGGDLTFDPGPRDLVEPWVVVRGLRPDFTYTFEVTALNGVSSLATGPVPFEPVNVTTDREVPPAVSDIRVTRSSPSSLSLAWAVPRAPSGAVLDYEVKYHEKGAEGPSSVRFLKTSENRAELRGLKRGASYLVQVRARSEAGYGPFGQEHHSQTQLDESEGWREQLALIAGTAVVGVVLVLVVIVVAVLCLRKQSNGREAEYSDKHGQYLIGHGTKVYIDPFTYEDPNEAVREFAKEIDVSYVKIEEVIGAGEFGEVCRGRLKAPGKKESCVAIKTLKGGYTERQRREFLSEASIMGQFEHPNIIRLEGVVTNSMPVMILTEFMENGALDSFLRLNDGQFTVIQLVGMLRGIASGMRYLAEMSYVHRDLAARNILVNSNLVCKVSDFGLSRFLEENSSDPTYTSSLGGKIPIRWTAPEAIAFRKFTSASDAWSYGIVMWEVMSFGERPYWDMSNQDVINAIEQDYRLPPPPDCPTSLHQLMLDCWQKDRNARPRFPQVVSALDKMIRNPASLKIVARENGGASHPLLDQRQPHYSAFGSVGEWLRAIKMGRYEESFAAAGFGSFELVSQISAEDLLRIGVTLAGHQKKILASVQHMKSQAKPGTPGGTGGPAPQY
Summary of the method: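 Live A375 melanoma cells were treated with compound at 0.5 or 5 μM, then lysed. Lysates were labeled with a lysine-reactive ATP or ADP-biotin probe. The read-out was protection of each kinase probe-labeling site from labeling, relative to control.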

[4] = target: Calcium/calmodulin-dependent protein kinase type 1 (Homo sapiens) (UniProt Q14012); assay: Inhibition of CAMK1 alpha Lys1 labeling site in human A-375 cells at 0.5 uM by KiNativ Profiling analysis relative to control; format: cell-based; summary of the method: as §1
[5] = target: Calcium/calmodulin-dependent protein kinase kinase 2 (Homo sapiens) (UniProt Q96RR4); assay: Inhibition of CaMKK2 Lys1 labeling site in human A-375 cells at 5 uM by KiNativ Profiling analysis relative to control; format: cell-based
Summary of the method: (§2)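 Live A375 melanoma cells were treated with compound at 5 or 0.5 μM. The cells were then lysed, and the lysates were labeled with a lysine-reactive ATP or ADP-biotin acyl probe (KiNativ). Inhibition is the compound's protection of each kinase labeling-site peptide from probe labeling, relative to untreated control.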

[6] = target: Cyclin-dependent kinase 2 (Homo sapiens) (UniProt P24941); assay: Inhibition of CDK2 Lys2 labeling site in human A-375 cells at 0.5 uM by KiNativ Profiling analysis relative to control; format: cell-based; summary of the method: as §2
[7] = target: Serine/threonine-protein kinase 26 (Homo sapiens) (UniProt Q9P289); assay: Inhibition of MST4 ACT labeling site in human A-375 cells at 0.5 uM by KiNativ Profiling analysis relative to control; format: cell-based
[8] = target: RAC-gamma serine/threonine-protein kinase (Homo sapiens) (UniProt Q9Y243); assay: Inhibition of AKT3 ATP Loop labeling site in human A-375 cells at 0.05 uM by KiNativ Profiling analysis relative to control; format: cell-based
[9] = target: Cyclin-dependent kinase 2 (Homo sapiens) (UniProt P24941); assay: Inhibition of CDK2 Lys1 labeling site in human A-375 cells at 0.05 uM by KiNativ Profiling analysis relative to control; format: cell-based
[10] = target: T2, Mitogen-activated protein kinase 12 (Homo sapiens) (UniProt P53778); assay: Inhibition of p38gamma Lys2 labeling site in human Huh-7 cell lysate at 1 uM by KiNativ Profiling analysis relative to control; format: subcellular
T2 sequence (whole entry): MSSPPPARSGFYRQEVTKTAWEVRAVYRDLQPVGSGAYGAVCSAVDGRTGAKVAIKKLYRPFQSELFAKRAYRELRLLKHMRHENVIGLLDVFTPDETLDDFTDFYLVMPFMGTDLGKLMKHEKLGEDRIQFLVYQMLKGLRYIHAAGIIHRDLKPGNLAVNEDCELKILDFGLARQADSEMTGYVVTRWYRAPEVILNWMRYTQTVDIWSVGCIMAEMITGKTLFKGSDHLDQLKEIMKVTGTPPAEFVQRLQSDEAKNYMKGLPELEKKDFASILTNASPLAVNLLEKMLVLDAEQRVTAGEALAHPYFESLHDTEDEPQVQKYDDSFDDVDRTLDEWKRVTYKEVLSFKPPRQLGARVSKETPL

Chain of Calcium/calmodulin-dependent protein kinase type 1 (Homo sapiens) (Q14012 whole entry, looked up): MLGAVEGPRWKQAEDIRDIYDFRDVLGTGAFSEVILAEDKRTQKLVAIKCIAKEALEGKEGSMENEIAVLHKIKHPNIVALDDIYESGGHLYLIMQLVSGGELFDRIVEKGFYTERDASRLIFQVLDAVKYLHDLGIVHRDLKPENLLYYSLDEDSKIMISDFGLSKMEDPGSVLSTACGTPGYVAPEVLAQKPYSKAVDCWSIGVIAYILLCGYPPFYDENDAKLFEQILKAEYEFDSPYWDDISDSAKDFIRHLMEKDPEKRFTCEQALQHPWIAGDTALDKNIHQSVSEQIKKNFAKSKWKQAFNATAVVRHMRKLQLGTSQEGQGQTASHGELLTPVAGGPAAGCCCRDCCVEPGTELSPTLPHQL
Chain of Calcium/calmodulin-dependent protein kinase kinase 2 (Homo sapiens) (Q96RR4 2-588 limits assumed): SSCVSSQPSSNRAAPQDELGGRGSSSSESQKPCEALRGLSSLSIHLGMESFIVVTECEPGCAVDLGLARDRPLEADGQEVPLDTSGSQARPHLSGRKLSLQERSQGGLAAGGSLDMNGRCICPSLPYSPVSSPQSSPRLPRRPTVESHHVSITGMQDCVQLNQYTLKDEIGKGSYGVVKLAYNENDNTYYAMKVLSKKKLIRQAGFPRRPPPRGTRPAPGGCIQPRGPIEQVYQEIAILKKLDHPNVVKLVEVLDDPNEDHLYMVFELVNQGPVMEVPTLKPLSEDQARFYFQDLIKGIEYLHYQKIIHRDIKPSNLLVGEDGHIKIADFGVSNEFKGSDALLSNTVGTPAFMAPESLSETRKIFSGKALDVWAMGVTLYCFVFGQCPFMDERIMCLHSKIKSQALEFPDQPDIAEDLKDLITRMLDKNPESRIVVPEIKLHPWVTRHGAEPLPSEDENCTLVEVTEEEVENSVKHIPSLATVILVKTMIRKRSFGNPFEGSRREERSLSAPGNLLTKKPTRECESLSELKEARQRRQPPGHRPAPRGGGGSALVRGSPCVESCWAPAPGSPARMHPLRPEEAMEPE
Chain of Tyrosine-protein kinase ABL2 (P42684 whole entry): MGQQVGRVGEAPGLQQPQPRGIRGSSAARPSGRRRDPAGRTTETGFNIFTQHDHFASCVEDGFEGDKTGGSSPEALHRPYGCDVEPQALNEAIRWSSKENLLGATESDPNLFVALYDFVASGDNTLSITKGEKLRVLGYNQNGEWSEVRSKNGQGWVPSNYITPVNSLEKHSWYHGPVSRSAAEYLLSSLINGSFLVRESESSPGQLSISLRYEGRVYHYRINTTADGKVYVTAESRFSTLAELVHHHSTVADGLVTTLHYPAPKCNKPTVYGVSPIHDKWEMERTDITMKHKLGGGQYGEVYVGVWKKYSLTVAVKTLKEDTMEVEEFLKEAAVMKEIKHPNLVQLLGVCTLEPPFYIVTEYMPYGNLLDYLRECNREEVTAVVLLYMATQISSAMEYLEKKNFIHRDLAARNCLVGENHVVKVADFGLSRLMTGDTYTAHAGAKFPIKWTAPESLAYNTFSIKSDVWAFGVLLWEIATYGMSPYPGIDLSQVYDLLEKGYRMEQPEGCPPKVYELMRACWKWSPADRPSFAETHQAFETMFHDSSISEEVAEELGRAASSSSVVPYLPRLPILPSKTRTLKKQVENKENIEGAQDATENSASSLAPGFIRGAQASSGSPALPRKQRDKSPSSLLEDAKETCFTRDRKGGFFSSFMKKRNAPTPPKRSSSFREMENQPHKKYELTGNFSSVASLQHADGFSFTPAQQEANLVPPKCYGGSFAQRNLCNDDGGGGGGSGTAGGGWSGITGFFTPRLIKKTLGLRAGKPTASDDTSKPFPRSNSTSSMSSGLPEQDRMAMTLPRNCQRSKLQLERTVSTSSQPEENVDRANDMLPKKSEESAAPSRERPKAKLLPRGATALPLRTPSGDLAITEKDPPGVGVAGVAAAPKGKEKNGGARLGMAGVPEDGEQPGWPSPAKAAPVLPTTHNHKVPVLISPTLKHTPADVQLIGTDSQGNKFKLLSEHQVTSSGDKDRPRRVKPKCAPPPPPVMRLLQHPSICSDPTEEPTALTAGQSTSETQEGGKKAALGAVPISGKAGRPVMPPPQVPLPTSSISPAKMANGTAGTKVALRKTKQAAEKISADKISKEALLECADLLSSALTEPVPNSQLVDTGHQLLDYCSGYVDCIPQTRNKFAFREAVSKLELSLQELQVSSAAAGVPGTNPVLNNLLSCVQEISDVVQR
Chain of Tyrosine-protein kinase ABL1 (P00519 whole entry): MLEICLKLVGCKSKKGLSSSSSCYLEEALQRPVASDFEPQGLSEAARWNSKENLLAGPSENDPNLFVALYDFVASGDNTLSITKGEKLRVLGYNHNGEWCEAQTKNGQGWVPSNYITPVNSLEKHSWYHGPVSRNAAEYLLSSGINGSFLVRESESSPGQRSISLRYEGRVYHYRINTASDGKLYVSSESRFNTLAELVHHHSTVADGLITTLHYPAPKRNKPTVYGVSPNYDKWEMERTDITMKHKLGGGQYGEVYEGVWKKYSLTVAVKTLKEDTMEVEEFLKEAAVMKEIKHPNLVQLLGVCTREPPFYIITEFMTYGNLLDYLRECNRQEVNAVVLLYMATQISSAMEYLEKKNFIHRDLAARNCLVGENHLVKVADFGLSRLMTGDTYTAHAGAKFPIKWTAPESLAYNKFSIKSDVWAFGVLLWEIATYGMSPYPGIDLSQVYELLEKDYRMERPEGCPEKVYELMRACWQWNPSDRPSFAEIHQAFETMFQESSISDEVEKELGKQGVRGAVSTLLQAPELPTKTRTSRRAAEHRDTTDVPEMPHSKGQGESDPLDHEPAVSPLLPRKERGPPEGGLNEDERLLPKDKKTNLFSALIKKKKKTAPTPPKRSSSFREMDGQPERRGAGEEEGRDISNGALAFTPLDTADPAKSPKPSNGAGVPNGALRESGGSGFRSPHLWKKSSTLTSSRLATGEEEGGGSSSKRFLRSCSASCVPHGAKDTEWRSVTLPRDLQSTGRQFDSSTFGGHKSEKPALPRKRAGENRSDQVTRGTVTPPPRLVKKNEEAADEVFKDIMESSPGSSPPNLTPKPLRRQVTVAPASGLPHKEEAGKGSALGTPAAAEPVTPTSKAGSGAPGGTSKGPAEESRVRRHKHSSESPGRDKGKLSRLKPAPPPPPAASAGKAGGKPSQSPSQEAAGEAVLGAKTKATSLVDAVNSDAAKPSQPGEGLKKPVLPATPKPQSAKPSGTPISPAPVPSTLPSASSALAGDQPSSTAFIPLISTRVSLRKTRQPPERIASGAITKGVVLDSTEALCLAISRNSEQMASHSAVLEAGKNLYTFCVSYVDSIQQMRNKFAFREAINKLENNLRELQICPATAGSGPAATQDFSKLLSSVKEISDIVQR
Chain of Serine/threonine-protein kinase 26 (Homo sapiens) (Q9P289 2-416 limits assumed): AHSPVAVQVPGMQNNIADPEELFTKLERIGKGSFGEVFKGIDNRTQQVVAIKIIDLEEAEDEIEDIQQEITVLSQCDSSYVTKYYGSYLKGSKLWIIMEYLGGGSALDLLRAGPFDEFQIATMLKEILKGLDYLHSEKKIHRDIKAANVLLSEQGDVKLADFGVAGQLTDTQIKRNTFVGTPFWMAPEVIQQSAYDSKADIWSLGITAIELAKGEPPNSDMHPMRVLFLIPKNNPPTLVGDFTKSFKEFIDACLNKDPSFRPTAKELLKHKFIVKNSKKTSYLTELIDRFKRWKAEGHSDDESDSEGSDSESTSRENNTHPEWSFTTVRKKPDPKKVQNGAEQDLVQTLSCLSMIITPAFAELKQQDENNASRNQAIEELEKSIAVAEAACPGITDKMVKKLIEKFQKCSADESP
Chain of RAC-gamma serine/threonine-protein kinase (Homo sapiens) (Q9Y243 whole entry): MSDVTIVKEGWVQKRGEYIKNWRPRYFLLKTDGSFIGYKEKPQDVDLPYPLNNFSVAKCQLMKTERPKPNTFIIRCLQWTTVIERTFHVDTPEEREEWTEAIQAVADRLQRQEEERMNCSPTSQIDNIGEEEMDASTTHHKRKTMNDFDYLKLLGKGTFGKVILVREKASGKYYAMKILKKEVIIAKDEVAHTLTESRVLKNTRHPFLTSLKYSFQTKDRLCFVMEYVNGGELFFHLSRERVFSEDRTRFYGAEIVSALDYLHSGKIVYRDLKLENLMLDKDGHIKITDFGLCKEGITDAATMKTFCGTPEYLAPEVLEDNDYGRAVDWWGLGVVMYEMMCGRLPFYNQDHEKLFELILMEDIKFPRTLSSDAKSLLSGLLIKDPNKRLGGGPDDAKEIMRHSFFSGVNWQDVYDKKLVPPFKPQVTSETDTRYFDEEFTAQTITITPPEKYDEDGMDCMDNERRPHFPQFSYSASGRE

SMILES	inhibition [1] [%]	inhibition [2] [%]	inhibition [3] [%]	inhibition [4] [%]	inhibition [5] [%]	inhibition [6] [%]	inhibition [7] [%]	inhibition [8] [%]	inhibition [9] [%]	inhibition [10] [%]
CCN1CCN(Cc2ccc(NC(=O)c3ccc(C)c(/C=C/c4cnc5[nH]ccc5c4OC)c3)cc2C(F)(F)F)CC1	> 98	> 98	78.1	37	14.4	19.4	18.3	20.9	13.8	–
CCN1CCN(Cc2ccc(NC(=O)c3ccc(C)c(Oc4ccnc5[nH]ccc45)c3)cc2C(F)(F)F)CC1	> 98	> 95	39.2	69.7	33.2	4.5	31.3	-3.9	16.1	–
CNc1cc(Oc2cc(C(=O)Nc3cc(-n4cnc(C)c4)cc(C(F)(F)F)c3)ccc2C)ncn1	–	–	–	–	–	–	–	–	–	5.5
CNc1cc(Oc2cc(C(=O)Nc3cc(N4CCN(C)CC4)cc(C(F)(F)F)c3)ccc2C)ncn1	–	–	–	–	–	–	–	–	–	12.8

From ChEMBL document CHEMBL5696442, “Discovery of type II inhibitors of TGFβ-activated kinase 1 (TAK1) and mitogen-activated protein kinase kinase kinase kinase 2 (MAP4K2)” (J Med Chem, 2015)
